Source: ChEMBL document CHEMBL1154693, “Discovery of trans-4-[1-[[2,5-Dichloro-4-(1-methyl-3-indolylcarboxamido)phenyl]acetyl]-(4S)-methoxy-(2S)-pyrrolidinylmethoxy]cyclohexanecarboxylic acid: an orally active, selective very late antigen-4 antagonist” (J Med Chem, 2009)

Key:
Integrin alpha-4/beta-1 [1] = biological target: T1, Integrin alpha-4/beta-1 (Homo sapiens, UniProt P05556+P13612); test: Inhibition of europium labeled human VCAM1/Fc chimera binding to human VLA-4 alpha-4-beta-1 expressed in Chinese hamster 4B4 cells by fluorimetric assay; type: cell-based
T1 sequence (P05556 whole entry): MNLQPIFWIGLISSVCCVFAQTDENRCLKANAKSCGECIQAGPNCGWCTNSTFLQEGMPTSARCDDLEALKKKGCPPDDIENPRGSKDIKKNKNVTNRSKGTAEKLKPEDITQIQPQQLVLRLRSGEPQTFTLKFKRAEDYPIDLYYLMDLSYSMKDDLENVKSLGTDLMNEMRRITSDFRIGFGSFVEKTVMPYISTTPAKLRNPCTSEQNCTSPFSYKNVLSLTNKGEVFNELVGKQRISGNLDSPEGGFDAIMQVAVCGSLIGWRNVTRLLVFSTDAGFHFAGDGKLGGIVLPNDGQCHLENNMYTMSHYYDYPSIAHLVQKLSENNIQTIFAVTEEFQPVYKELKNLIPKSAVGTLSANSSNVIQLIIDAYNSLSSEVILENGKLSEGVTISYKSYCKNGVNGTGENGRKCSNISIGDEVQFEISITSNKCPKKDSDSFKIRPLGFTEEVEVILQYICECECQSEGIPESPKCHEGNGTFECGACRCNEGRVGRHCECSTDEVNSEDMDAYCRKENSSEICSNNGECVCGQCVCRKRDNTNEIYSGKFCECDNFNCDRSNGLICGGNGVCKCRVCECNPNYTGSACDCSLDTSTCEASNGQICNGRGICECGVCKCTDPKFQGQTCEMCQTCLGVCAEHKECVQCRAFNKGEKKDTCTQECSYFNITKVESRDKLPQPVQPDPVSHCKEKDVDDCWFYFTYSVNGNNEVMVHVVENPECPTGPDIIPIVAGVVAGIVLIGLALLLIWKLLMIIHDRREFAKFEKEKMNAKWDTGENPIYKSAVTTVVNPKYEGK
T1 sequence (P13612 whole entry): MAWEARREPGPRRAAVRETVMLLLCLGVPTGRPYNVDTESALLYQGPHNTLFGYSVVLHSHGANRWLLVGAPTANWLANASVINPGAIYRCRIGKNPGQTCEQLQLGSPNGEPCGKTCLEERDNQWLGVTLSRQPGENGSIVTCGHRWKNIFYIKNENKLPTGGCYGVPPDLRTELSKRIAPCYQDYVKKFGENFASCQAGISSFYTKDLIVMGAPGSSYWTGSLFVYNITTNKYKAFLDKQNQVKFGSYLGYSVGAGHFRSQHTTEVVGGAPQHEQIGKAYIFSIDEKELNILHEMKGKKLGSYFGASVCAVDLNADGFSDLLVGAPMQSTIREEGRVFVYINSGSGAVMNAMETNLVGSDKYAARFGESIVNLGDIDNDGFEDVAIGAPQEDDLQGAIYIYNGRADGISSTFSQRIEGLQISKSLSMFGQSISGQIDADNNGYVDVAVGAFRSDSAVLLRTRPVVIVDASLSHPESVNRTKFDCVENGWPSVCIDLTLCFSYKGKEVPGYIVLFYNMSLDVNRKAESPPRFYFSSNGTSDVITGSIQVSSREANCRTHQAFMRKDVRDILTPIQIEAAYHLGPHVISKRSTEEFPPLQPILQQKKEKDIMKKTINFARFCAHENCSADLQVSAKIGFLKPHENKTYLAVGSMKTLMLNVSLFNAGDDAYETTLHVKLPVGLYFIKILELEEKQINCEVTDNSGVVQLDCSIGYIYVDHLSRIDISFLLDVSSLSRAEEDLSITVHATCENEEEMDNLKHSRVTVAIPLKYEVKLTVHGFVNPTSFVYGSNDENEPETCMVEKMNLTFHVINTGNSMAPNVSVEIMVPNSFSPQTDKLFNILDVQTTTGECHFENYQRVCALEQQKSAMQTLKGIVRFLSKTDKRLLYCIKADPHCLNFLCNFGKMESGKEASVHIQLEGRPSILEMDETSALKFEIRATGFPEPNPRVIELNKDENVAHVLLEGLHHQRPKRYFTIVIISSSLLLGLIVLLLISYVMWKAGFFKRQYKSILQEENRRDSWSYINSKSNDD

Integrin alpha-4/beta-1 [2] = biological target: T1, Integrin alpha-4/beta-1; test: Inhibition of europium labeled human VCAM1/Fc chimera binding to human VLA-4 alpha-4-beta-1 expressed in Chinese hamster 4B4 cells at 1.7 uM in presence of 3% HSA by fluorimetric assay; type: cell-based
In short: (§1)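 CHO-K1 4B4 cells transfected with human α4 and β1, plated at 3 × 10⁵ cells/mL and cultured 2 days, washed with HEPES pH 7.5 buffer containing Ca, Mg, Mn. Compound plus Eu-labeled human VCAM-1/Fc (final 1 nM), with or without human serum albumin, 60 min at room temperature; washed, Eu time-resolved fluorescence read; duplicates.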

[3] = Drug level in BALB/c mouse serum at 10 mg/kg, po after 15 mins; type: ADME, organism-based; design: dose 10 mg/kg, route oral; settings: read-out: Drug uptake
In short: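 Serum (final 0.01-10%) assayed in the VLA-4/VCAM-1 binding assay, and concentration estimated from a calibration curve of compound spiked into untreated mouse serum.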

Integrin alpha-4/beta-1 [4] = biological target: T1, Integrin alpha-4/beta-1; test: Inhibition of europium labeled human VCAM1/Fc chimera binding to human VLA-4 alpha-4-beta-1 expressed in Chinese hamster 4B4 cells in presence of 3% HSA by fluorimetric assay; type: cell-based; in short: as §1
[5] = Volume of distribution at steady state in Sprague-Dawley rat at 1 mg/kg, iv; type: ADME, organism-based; design: dose 1 mg/kg, route intravenous; settings: in vivo, read-out: Vdss
In short: (§2)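 Male Sprague-Dawley rats (7 weeks), fasted 18 h, four per group. 1 mg/kg oral in 0.5% MC or iv in saline, each with 3 equiv NaOH. Plasma drawn at 0.08 (iv) or 0.25 (po), 0.5, 1, 2 and 6 h; LC/MS/MS quantitation, noncompartmental parameters.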

[6] = Clearance in Sprague-Dawley rat at 1 mg/kg, iv; type: ADME, organism-based; design: dose 1 mg/kg, route intravenous; settings: in vivo; in short: as §2
[7] = Half life in Sprague-Dawley rat at 1 mg/kg, iv; type: ADME, organism-based; design: dose 1 mg/kg, route intravenous; settings: in vivo; in short: as §2
Mus musculus [8] = test: Antiinflammatory activity in Ascaris suum antigen-induced BALB/c AnNCrj mouse asthma model assessed as inhibition of eosinophil infiltration in BAL fluid at 5 mg.kg, po bid administered 15 mins before and 8, 24 and 32 hrs after antigen challenge measured 48 hrs after antigen challenge; type: functional
In short: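 Female BALB/c AnNCrj mice given cyclophosphamide 150 mg/kg po (day 0), sensitized ip with Ascaris suum extract plus alum on days 2 and 14, challenged intratracheally day 22. Compound in 0.5% MC/0.03% Tween 80 po 15 min before and 8, 24, 32 h after challenge; BAL at 48 h, eosinophils from total count times Wright-stained differential.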

Mus musculus [9] = test: Toxicity in BALB/c AnNCrj mouse assessed as induction of cholestatic liver injury at 25 mg/kg, po for 2 days; type: organism-based; design: dose 25 mg/kg, route oral; settings: in vivo, 48 h
In short: (§3)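 Mice dosed iv at 50 mg/kg or orally at 25 or 200 (mg/kg)/day for 2 days, then assessed for liver injury.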

Mus musculus [10] = test: Toxicity in BALB/c AnNCrj mouse assessed as induction of cholestatic liver injury at 50 mg/kg, iv for 2 days; type: organism-based; design: dose 50 mg/kg, route intravenous; settings: in vivo, 48 h; in short: as §3
Integrin alpha-4/beta-1 [11] = biological target: T1, Integrin alpha-4/beta-1; test: Inhibition of europium labeled human VCAM1/Fc chimera binding to human VLA-4 alpha-4-beta-1 expressed in Chinese hamster 4B4 cells at 2 uM in presence of 3% HSA by fluorimetric assay; type: cell-based; in short: as §1
Integrin alpha-4/beta-1 [12] = biological target: T1, Integrin alpha-4/beta-1; test: Inhibition of europium labeled human VCAM1/Fc chimera binding to human VLA-4 alpha-4-beta-1 expressed in Chinese hamster 4B4 cells at 2 uM by fluorimetric assay; type: cell-based; in short: as §1
Integrin alpha-4/beta-1 [13] = biological target: T1, Integrin alpha-4/beta-1; test: Inhibition of europium labeled human VCAM1/Fc chimera binding to human VLA-4 alpha-4-beta-1 expressed in Chinese hamster 4B4 cells at 1.7 uM by fluorimetric assay; type: cell-based; in short: as §1
in vivo = settings: rat, plasma
[14] = Oral bioavailability in rat; settings: in vivo
Integrin alpha-4/beta-1 [15] = biological target: T1, Integrin alpha-4/beta-1; test: Inhibition of europium labeled human VCAM1/Fc chimera binding to human VLA-4 alpha-4-beta-1 expressed in Chinese hamster 4B4 cells at 1.8 uM in presence of 3% HSA by fluorimetric assay; type: cell-based; in short: as §1

SMILES	IC50 (Integrin alpha-4/beta-1 [1]) [nM]	concentration at 0.25 h [3] [ng/mL]	IC50 (Integrin alpha-4/beta-1 [4]) [nM]	further results
CCn1cc(C(=O)Nc2ccc(CC(=O)N3C[C@@H](F)C[C@H]3CO[C@H]3CC[C@H](C(=O)O)CC3)cc2Cl)c2ccccc21	204			inhibition (Integrin alpha-4/beta-1 [2]): 21%
Cn1cc(C(=O)Nc2cc(Cl)c(CC(=O)N3C[C@@H](F)C[C@H]3CO[C@H]3CC[C@H](C(=O)O)CC3)cc2Cl)c2ccccc21	5.5	1880	241	
O=C(Cc1ccc(Nc2nc3cccc(F)c3o2)c(Cl)c1)N1C[C@@H](F)C[C@H]1CO[C@H]1CC[C@H](C(=O)O)CC1	40		1030	
O=C(Cc1ccc(Nc2nc3ccc(F)cc3o2)c(Cl)c1)N1C[C@@H](F)C[C@H]1CO[C@H]1CC[C@H](C(=O)O)CC1	20		630	
Cc1cccc2oc(Nc3ccc(CC(=O)N4C[C@@H](F)C[C@H]4CO[C@H]4CC[C@H](C(=O)O)CC4)cc3Cl)nc12	12		290	
Cc1ccc(F)cc1Nc1nc2ccc(CC(=O)N3C[C@@H](F)C[C@H]3CO[C@H]3CC[C@H](C(=O)O)CC3)c(F)c2o1	2.8	912	439	
Cc1ccccc1Cc1nc2ccc(CC(=O)N3C[C@@H](F)C[C@H]3CO[C@H]3CC[C@H](C(=O)O)CC3)cc2o1				inhibition (Integrin alpha-4/beta-1 [11]): 7%; inhibition (Integrin alpha-4/beta-1 [12]): 33%
O=C(Nc1cc(F)c(CC(=O)N2C[C@@H](F)C[C@H]2CO[C@H]2CC[C@H](C(=O)O)CC2)cc1Cl)N1CCc2ccccc21	2.7	2960	171	
O=C(Nc1ccc(CC(=O)N2C[C@@H](F)C[C@H]2CO[C@H]2CC[C@H](C(=O)O)CC2)cc1Cl)c1nccc2ccccc12	14		418	
O=C(Nc1cc(F)c(CC(=O)N2C[C@@H](F)C[C@H]2CO[C@H]2CC[C@H](C(=O)O)CC2)cc1Cl)c1nsc2ccccc12	7.5	307	176	
CC(C)n1cc(C(=O)Nc2ccc(CC(=O)N3C[C@@H](F)C[C@H]3CO[C@H]3CC[C@H](C(=O)O)CC3)cc2Cl)c2ccccc21				inhibition (Integrin alpha-4/beta-1 [13]): 41%; inhibition (Integrin alpha-4/beta-1 [2]): 8%
O=C(Nc1ccc(CC(=O)N2C[C@@H](F)C[C@H]2CO[C@H]2CC[C@H](C(=O)O)CC2)cc1Cl)c1nsc2ccccc12	2.7	2150	196	
Cn1cc(C(=O)Nc2cc(Cl)c(CC(=O)N3C[C@@H](O)C[C@H]3CO[C@H]3CC[C@H](C(=O)O)CC3)cc2Cl)c2ccccc21	7.8	93	70	
Cc1ccccc1NC(=O)Nc1ccc(CC(=O)N2C[C@@H](F)C[C@H]2COc2ccc(C(=O)O)cc2)cc1Cl				clearance (in vivo): 31.5 mL/min/kg; bioavailability [14]: 11%
O=C(Cc1ccc(Nc2nc3cc(F)ccc3o2)c(Cl)c1)N1C[C@@H](F)C[C@H]1CO[C@H]1CC[C@H](C(=O)O)CC1	7.3	358	223	
Cc1c(F)cccc1Nc1nc2ccc(CC(=O)N3C[C@@H](F)C[C@H]3CO[C@H]3CC[C@H](C(=O)O)CC3)c(F)c2o1	47			inhibition (Integrin alpha-4/beta-1 [15]): 13%
O=C(Nc1cc(F)c(CC(=O)N2C[C@@H](F)C[C@H]2CO[C@H]2CC[C@H](C(=O)O)CC2)cc1Cl)c1nccc2ccccc12	32		1670	
Cn1cc(C(=O)Nc2cc(F)c(CC(=O)N3C[C@@H](O)C[C@H]3CO[C@H]3CC[C@H](C(=O)O)CC3)cc2Cl)c2ccccc21	6.4	452	45	

Continued, in another order:

IC50 (Integrin alpha-4/beta-1 [1]) [nM]	concentration at 0.25 h [3] [ng/mL]	IC50 (Integrin alpha-4/beta-1 [4]) [nM]	SMILES	further results
12		370	Cn1cc(C(=O)Nc2cc(F)c(CC(=O)N3CCC[C@H]3CO[C@H]3CC[C@H](C(=O)O)CC3)cc2Cl)c2ccccc21	
2.6	5160	92	Cn1cc(C(=O)Nc2ccc(CC(=O)N3C[C@@H](F)C[C@H]3CO[C@H]3CC[C@H](C(=O)O)CC3)cc2Cl)c2ccccc21	Vd [5]: 0.139 L/kg; clearance [6]: 5 mL/min/kg; half-life [7]: 42 min; inhibition (INH) (Mus musculus [8]): 13%
5	11400	284	Cn1cc(C(=O)Nc2cc(F)c(CC(=O)N3C[C@@H](F)C[C@H]3CO[C@H]3CC[C@H](C(=O)O)CC3)cc2Cl)c2ccccc21	Vd [5]: 0.153 L/kg; Activity (Mus musculus [9]): Toxic; clearance [6]: 2.6 mL/min/kg; half-life [7]: 54 min; inhibition (INH) (Mus musculus [8]): 57%; Activity (Mus musculus [10]): Toxic
1.9	1100	83	O=C(Nc1ccc(CC(=O)N2C[C@@H](F)C[C@H]2CO[C@H]2CC[C@H](C(=O)O)CC2)cc1Cl)N1CCc2ccccc21	
4.4	448	131	Cc1ccc(F)cc1Nc1nc2ccc(CC(=O)N3C[C@@H](F)C[C@H]3CO[C@H]3CC[C@H](C(=O)O)CC3)cc2o1	
8.5	848	108	O=C(Nc1cc(F)c(CC(=O)N2C[C@@H](F)C[C@H]2CO[C@H]2CC[C@H](C(=O)O)CC2)cc1Cl)c1n[nH]c2ccccc12	
3	363	70	Cc1ccccc1Nc1nc2ccc(CC(=O)N3C[C@@H](F)C[C@H]3CO[C@H]3CC[C@H](C(=O)O)CC3)c(F)c2o1	
12		1680	Cc1cc(F)ccc1Nc1nc2ccc(CC(=O)N3C[C@@H](F)C[C@H]3CO[C@H]3CC[C@H](C(=O)O)CC3)c(F)c2o1	
5.9	508	138	O=C(Cc1ccc(Nc2nc3ccccc3o2)c(Cl)c1)N1C[C@@H](F)C[C@H]1CO[C@H]1CC[C@H](C(=O)O)CC1	
0.53	193	3.9	O=C(Nc1ccc(CC(=O)N2C[C@@H](F)C[C@H]2CO[C@H]2CC[C@H](C(=O)O)CC2)cc1Cl)c1c[nH]c2ccccc12	Vd [5]: 0.668 L/kg; clearance [6]: 61.1 mL/min/kg; half-life [7]: 12 min
2.9	9400	36	CO[C@H]1C[C@@H](CO[C@H]2CC[C@H](C(=O)O)CC2)N(C(=O)Cc2cc(Cl)c(NC(=O)c3cn(C)c4ccccc34)cc2F)C1	inhibition (INH) (Mus musculus [8]): 30%
128			O=C(Nc1cc(F)c(CC(=O)N2C[C@@H](F)C[C@H]2CO[C@H]2CC[C@H](C(=O)O)CC2)cc1Cl)c1noc2ccccc12	inhibition (Integrin alpha-4/beta-1 [2]): 19%
